Experimental data reported in publication PMC4570879 (Journal of biomolecular screening, 2014).

Key:
[1] = biological target: T1, Human recombinant catalytic domain of PERK (Homo sapiens, UniProt Q9NZJ5); conditions: published PERK inhibitor; cited from earlier work
T1 sequence (Q9NZJ5 536-1116): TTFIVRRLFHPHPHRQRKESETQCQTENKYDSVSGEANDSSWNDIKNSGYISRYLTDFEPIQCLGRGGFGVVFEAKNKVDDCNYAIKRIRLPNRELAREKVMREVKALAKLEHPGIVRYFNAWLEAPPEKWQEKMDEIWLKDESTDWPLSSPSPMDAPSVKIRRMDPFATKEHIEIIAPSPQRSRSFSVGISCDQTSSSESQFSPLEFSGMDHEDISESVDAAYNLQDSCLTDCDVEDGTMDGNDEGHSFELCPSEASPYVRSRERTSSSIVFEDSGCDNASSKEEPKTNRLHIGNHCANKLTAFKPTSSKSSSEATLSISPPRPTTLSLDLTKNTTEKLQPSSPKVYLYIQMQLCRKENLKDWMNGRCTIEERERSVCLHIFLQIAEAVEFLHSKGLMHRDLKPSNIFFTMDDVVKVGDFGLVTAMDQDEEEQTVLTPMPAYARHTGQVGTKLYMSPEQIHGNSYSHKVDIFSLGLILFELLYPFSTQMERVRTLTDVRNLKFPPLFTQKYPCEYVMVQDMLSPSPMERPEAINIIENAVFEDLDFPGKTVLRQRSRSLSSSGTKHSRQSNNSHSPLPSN

[2] = test system: PERK; test: Thapsigargin-induced eIF2α phosphorylation in MEFs; format: cell-based, mouse; conditions: wild-type MEFs, pretreated at 50 µM for 1 or 24 h, then thapsigargin 500 nM 1 h
Method in brief: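 Wild-type mouse embryonic fibroblasts were grown in high-glucose DMEM with 4 mM L-glutamine, 10% FBS, penicillin/streptomycin and β-mercaptoethanol. Cells were pretreated with test compound at 50 µM for 1 or 24 h, then with 500 nM thapsigargin for 1 h; PERK⁻/⁻ MEFs served as control.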

[3] = biological target: T1, Human recombinant catalytic domain of PERK; test: Radiometric PERK kinase assay; format: biochemical; conditions: method of replots
Method in brief: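 Radiometric filter assay using GST-tagged human PERK catalytic domain (aa 536–1116) at 8 nM and full-length Flag-tagged eIF2α. Buffer was 20 mM HEPES pH 7.2, 10 mM MgCl₂, 150 mM NaCl, 0.01% Tween 20, with [γ-³³P]ATP, at room temperature. Initial velocity versus ATP was measured at fixed 10 µM eIF2α across several test compound concentrations. Reactions were stopped with 75 mM phosphoric acid, filter-captured, washed and scintillation-counted; no-PERK background; analysed by replots.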

Compound: Cn1cc(-c2ccc3c(c2)CCN3C(=O)Cc2cccc(C(F)(F)F)c2)c2c(N)ncnc21 [GSK2606414, 7-Methyl-5-(1-{[3-(trifluoromethyl)phenyl]acetyl}-2,3-di-hydro-1H–indol-5-yl)-7H–p yrrolo[2,3-d]pyrimidin-4-amine]
- mechanism of action on PERK [1]: ATP competitive

Compound: O=c1ccc2nccc3c4ccccc4n1c23 [LDN-0022506, canthin-6-one]
- stress-dependent eIF2α phosphorylation [2]: inhibited
- mechanism of inhibition with respect to ATP ([3]; ATP variable, fixed eIF2α): noncompetitive
- mechanism of inhibition with respect to eIF2α ([3]; eIF2α variable, fixed ATP): noncom-petitive
